Experimental data taken from ChEMBL document CHEMBL1122278, “Gastric antisecretory 9H-xanthen-9-amines” (1983).

Assays:
Rattus norvegicus [1] = test: Gastric antisecretory activity in pylorus-ligated rat at a concentration of 50 mg/kg po, expressed as increase in mean pH; NS means no significant change.; assay type: functional, organism-based; set-up: dose 50 mg/kg
Procedure, shortened: (§1)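 Male Carworth Farms rats (270–360 g), fasted 18 h with water; compound in PEG 200 by gavage 1 h before pylorus ligation under ether. Killed 2 h after ligation; juice centrifuged, volume and pH measured, supernatant titrated with NaOH to pH 7.4, output = volume × titre. Mean of six to seven animals against controls.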

Rattus norvegicus [2] = test: Gastric antisecretory activity in pylorus ligated rat at a concentration of 50 mg/kg po, expressed as % decrease in mean titratable acid output of gastric juice in treated vs. control groups; NS means no significant change.; assay type: functional, organism-based; set-up: dose 50 mg/kg; procedure, shortened: as §1
Rattus norvegicus [3] = test: Gastric antisecretory activity in pylorus-ligated rat at a concentration of 50 mg/kg perorally, expressed as increase in mean pH.; assay type: functional; conditions: route oral; procedure, shortened: as §1
Rattus norvegicus [4] = test: Gastric antisecretory activity in pylorus ligated rat at a concentration of 50 mg/kg perorally, expressed as % decrease in mean titratable acid output of gastric juice in treated vs. control groups.; assay type: functional; conditions: route oral; procedure, shortened: as §1
Rattus norvegicus [5] = test: Gastric antisecretory activity, in pylorus ligated rat (PLR,50 mg/kg po), expressed as increase in mean pH; assay type: functional; procedure, shortened: as §1
Rattus norvegicus [6] = test: Gastric antisecretory activity, in pylorus ligated rat (PLR,50 mg/kg po), expressed as % decrease in mean titratable acid output of gastric juice in treated vs. control groups; assay type: functional; procedure, shortened: as §1
Rattus norvegicus [7] = test: Gastric antisecretory activity in pylorus-ligated rat at a concentration of 50 mg/kg po, expressed as increase in mean pH; NS means no significant change; assay type: functional, organism-based; set-up: dose 50 mg/kg; procedure, shortened: as §1
Rattus norvegicus [8] = test: Effect of peroral administration of compound on acid secretion inhibition in the PLR; NS means no significant dose response.; assay type: functional, organism-based
Procedure, shortened: (§2)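 Rats (male Carworth Farms, 270–360 g) fasted 18 h; compound in PEG 200 by gavage 1 h before pylorus ligation under ether, six per group. Gastric contents collected 2 h post-ligation; pH, volume, titre (NaOH to pH 7.4) measured, output = volume × titre.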

Rattus norvegicus [9] = test: Effect of peroral administration of compound on acid secretion inhibition in the PLR; Value ranges from 2.6-8.5; assay type: functional; procedure, shortened: as §2
Rattus norvegicus [10] = test: Effect of intraduodenal administration of compound on acid secretion inhibition in the PLR; Value ranges from 4.7-9; assay type: functional
Rattus norvegicus [11] = test: Effect of peroral administration of compound on acid secretion inhibition in the PLR; Value ranges from 8.8-14.7; assay type: functional
Rattus norvegicus [12] = test: Effect of intraduodenal administration of compound on acid secretion inhibition in the PLR; Value ranges from 0.5-2.7; assay type: functional
Rattus norvegicus [13] = test: Effect of peroral administration of compound on acid secretion inhibition in the PLR; Value ranges from 4.1-12.1; assay type: functional
Rattus norvegicus [14] = test: Effect of intraduodenal administration of compound on acid secretion inhibition in the PLR; Value ranges from 0.9-4.7; assay type: functional
Rattus norvegicus [15] = test: Effect of intraduodenal administration of compound on acid secretion inhibition in the PLR; Value ranges from 0.5-4.4; assay type: functional
Rattus norvegicus [16] = test: Effect of intravenous administration of compound on acid secretion inhibition in the PLR; Value ranges from 0.7-5.0; assay type: functional
Procedure, shortened: (§3)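 Male Carworth Farms rats (270–360 g), fasted 18 h, pylorus ligated under ether; compound in PEG 200 given intravenously at ligation, six rats per group. Gastric contents taken 2 h after ligation, centrifuged, titrated with NaOH to pH 7.4; output = volume × titre.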

Rattus norvegicus [17] = test: Effect of peroral administration of compound on acid secretion inhibition in the PLR; Value ranges from 4.0-13.6; assay type: functional; procedure, shortened: as §2
Rattus norvegicus [18] = test: Effect of intraduodenal administration of compound on acid secretion inhibition in the PLR; Value ranges from 0.6-6.7; assay type: functional
Rattus norvegicus [19] = test: Effect of intravenous administration of compound on acid secretion inhibition in the PLR; Value ranges from 1.5-9.5; assay type: functional; procedure, shortened: as §3
Rattus norvegicus [20] = test: Effect of peroral administration of compound on acid secretion inhibition in the PLR;Value ranges from 3.6-12.2; assay type: functional; procedure, shortened: as §2
Rattus norvegicus [21] = test: Effect of intraduodenal administration of compound on acid secretion inhibition in the PLR; Value ranges from 0.2-2.1; assay type: functional
Rattus norvegicus [22] = test: Effect of intravenous administration of compound on acid secretion inhibition in the PLR; Value ranges from 1.8-5.9; assay type: functional; procedure, shortened: as §3
Rattus norvegicus [23] = test: Effect of peroral administration of compound on acid secretion inhibition in the PLR; Value ranges from 4.3-16.3; assay type: functional; procedure, shortened: as §2
Rattus norvegicus [24] = test: Effect of intraduodenal administration of compound on acid secretion inhibition in the PLR; Value ranges from 0.3-2.9; assay type: functional
Rattus norvegicus [25] = test: Effect of intravenous administration of compound on acid secretion inhibition in the PLR; Value ranges from 4.0-19.3; assay type: functional; procedure, shortened: as §3

| SMILES | Delta pH (Rattus norvegicus [3]) | Delta TAO (Rattus norvegicus [4]) | also measured |
| --- | --- | --- | --- |
| O=C(NC1c2ccccc2Oc2ccccc21)OCc1ccccc1 |  |  | Delta pH (Rattus norvegicus [1]): Not significant; Delta TAO (Rattus norvegicus [2]): Not significant |
| NC1c2ccccc2Oc2ccccc21 | 4.5 | 93 |  |
| CCO/C(C)=N\C1c2ccccc2Oc2ccccc21 |  |  | Delta pH (Rattus norvegicus [5]): 4.4; Delta TAO (Rattus norvegicus [6]): 97 |
| c1cncc(C2CCCN2C2c3ccccc3Oc3ccccc32)c1 (stereo unspecified) | 1.8 | 65 |  |
| c1cnc(NC2c3ccccc3Oc3ccccc32)nc1 |  | 48 | Delta pH (Rattus norvegicus [7]): Not significant |
| c1ccc2c(c1)Oc1ccccc1C2N1CCNCC1 | 5.3 | 98 |  |
| NS(=O)(=O)NC1c2ccccc2Oc2ccccc21 | 2 | 87 |  |
| c1ccc2c(c1)Oc1ccccc1C2NCc1ccncc1 | 3.6 | 77 |  |
| O=CNNC1c2ccccc2Oc2ccccc21 |  |  | Delta pH (Rattus norvegicus [5]): 2; Delta TAO (Rattus norvegicus [6]): 80 |
| c1ccc(NNC2c3ccccc3Oc3ccccc32)cc1 |  |  | Delta pH (Rattus norvegicus [7]): Not significant |
| c1ccc2c(c1)Oc1ccccc1C2NC1=NCCS1 | 3.6 | 95 |  |
| O=S(=O)(NC1c2ccccc2Oc2ccccc21)c1ccccc1 |  |  | Delta pH (Rattus norvegicus [7]): Not significant; Delta TAO (Rattus norvegicus [2]): Not significant |
| CN(CCc1ccccn1)C1c2ccccc2Oc2ccccc21 | 5.6 | 99 | ED50 (Rattus norvegicus [8]): Not significant; ED50 (Rattus norvegicus [9]): 4.8 mg/kg |
| O=C1CCC(=O)N1C1c2ccccc2Oc2ccccc21 |  |  | Delta pH (Rattus norvegicus [1]): Not significant; Delta TAO (Rattus norvegicus [2]): Not significant |
| c1ccc(CCCNC2c3ccccc3Oc3ccccc32)nc1 | 5.7 | 99 |  |
| c1ccc2c(c1)Oc1ccccc1C2NCC1CCCCO1 (stereo unspecified) | 3.6 | 87 |  |
| CCOC(=O)N1CCN(C2c3ccccc3Oc3ccccc32)CC1 | 2.2 |  |  |
| c1ccc(NNC2c3ccccc3Oc3ccccc32)nc1 | 1.4 | 73 |  |
| Cc1cc(C)n(C2c3ccccc3Oc3ccccc32)n1 |  |  | Delta pH (Rattus norvegicus [7]): Not significant; Delta TAO (Rattus norvegicus [2]): Not significant |
| CN1CCC(NC2c3ccccc3Oc3ccccc32)CC1 | 6.4 | 99 |  |
| C=CCNC1c2ccccc2Oc2ccccc21 | 4.4 |  | Delta TAO (Rattus norvegicus [2]): Not significant |
| c1ccc2c(c1)Oc1ccccc1C2Nc1nccs1 |  |  | Delta pH (Rattus norvegicus [7]): Not significant |
| c1ccc(CNC2c3ccccc3Oc3ccccc32)nc1 | 4.8 | 96 |  |
| c1ccc(CCNC2c3ccccc3Oc3ccccc32)nc1 | 5.9 | 99 |  |
| c1ccc2c(c1)Oc1ccccc1C2NC1CN2CCC1CC2 (stereo unspecified) | 2.4 | 65 |  |

| SMILES | Delta pH (Rattus norvegicus [3]) | Delta TAO (Rattus norvegicus [4]) | also measured |
| --- | --- | --- | --- |
| c1ccc2c(c1)Oc1ccccc1C2NCCN1CCOCC1 | 2.6 | 47 |  |
| CC(CCCc1ccccn1)NC1c2ccccc2Oc2ccccc21 (stereo unspecified) | 6.1 | 100 |  |
| CC(Cc1ccccn1)NC1c2ccccc2Oc2ccccc21 (stereo unspecified) | 3.8 | 89 | ED50 (Rattus norvegicus [10]): 6.3 m equiv [H+] l-1; ED50 (Rattus norvegicus [8]): Not significant; ED50 (Rattus norvegicus [11]): 11.4 m equiv [H+] l-1; Acid output (Rattus norvegicus [12]): 1.3 u equiv of [H+] 2hr-1; Acid output (Rattus norvegicus [13]): 7.3 u equiv of [H+] 2hr-1; Volume (Rattus norvegicus [14]): 2.2 ml 2hr-1 |
| c1cncc(NC2c3ccccc3Oc3ccccc32)c1 |  |  | Delta pH (Rattus norvegicus [7]): Not significant; Delta TAO (Rattus norvegicus [2]): Not significant |
| CCN1CCCC(N(C)C2c3ccccc3Oc3ccccc32)C1 (stereo unspecified) | 5.1 | 98 |  |
| c1ccc2c(c1)Oc1ccccc1C2NCCn1ccnc1 | 5.8 | 98 | ED50 (Rattus norvegicus [8]): Not significant; ED50 (Rattus norvegicus [15]): 1.7 mg/kg; ED50 (Rattus norvegicus [16]): 2 mg/kg; ED50 (Rattus norvegicus [17]): 7.7 mg/kg; ED50 (Rattus norvegicus [18]): 2.4 mg/kg; ED50 (Rattus norvegicus [19]): 3.3 mg/kg |
| CN(Cc1cccnc1)C1c2ccccc2Oc2ccccc21 | 3.6 | 92 |  |
| c1ccc(CNC2c3ccccc3Oc3ccccc32)cc1 | 1.9 | 69 |  |
| CCN(CCc1ccccn1)C1c2ccccc2Oc2ccccc21 | 4.3 | 86 |  |
| CN(C1c2ccccc2Oc2ccccc21)C1c2ccccc2Oc2ccccc21 |  | 72 | Delta pH (Rattus norvegicus [1]): Not significant |
| CN1CCN(C2c3ccccc3Oc3ccccc32)CC1 | 5.4 | 97 | ED50 (Rattus norvegicus [8]): Not significant; ED50 (Rattus norvegicus [20]): 6.8 mg/kg |
| NC(=O)N(O)C1c2ccccc2Oc2ccccc21 |  |  | Delta pH (Rattus norvegicus [5]): 1.9; Delta TAO (Rattus norvegicus [6]): 88 |
| O=C(NC1c2ccccc2Oc2ccccc21)c1ccccc1O |  |  | Delta pH (Rattus norvegicus [1]): Not significant; Delta TAO (Rattus norvegicus [2]): Not significant |
| CN(C)CC1CCCCN1C1c2ccccc2Oc2ccccc21 (stereo unspecified) | 5.2 | 95 |  |
| CN1CCCN(C2c3ccccc3Oc3ccccc32)CC1 | 4.6 | 92 |  |
| CC1=NCCN1CCNC1c2ccccc2Oc2ccccc21 | 3 | 88 |  |
| CN(C)C1CCCN(C2c3ccccc3Oc3ccccc32)C1 (stereo unspecified) | 3.1 | 80 | ED50 (Rattus norvegicus [8]): Not significant; ED50 (Rattus norvegicus [21]): 0.9 mg/kg; ED50 (Rattus norvegicus [22]): 3.2 mg/kg; ED50 (Rattus norvegicus [23]): 8.9 mg/kg; ED50 (Rattus norvegicus [24]): 1.2 mg/kg; ED50 (Rattus norvegicus [25]): 6.3 mg/kg |
| c1cncc(CNC2c3ccccc3Oc3ccccc32)c1 | 4.2 | 94 |  |
| CN(C)C1CCN(C2c3ccccc3Oc3ccccc32)CC1 | 5.8 | 97 |  |
| CS(=O)(=O)NC1c2ccccc2Oc2ccccc21 |  |  | Delta pH (Rattus norvegicus [7]): Not significant; Delta TAO (Rattus norvegicus [2]): Not significant |
| O=S1(=O)CCC(NC2c3ccccc3Oc3ccccc32)C1 (stereo unspecified) | 1.5 | 57 |  |
| CC(=N)NC1c2ccccc2Oc2ccccc21 | 1.1 | 88 |  |
| c1ccc(N2CCN(C3c4ccccc4Oc4ccccc43)CC2)nc1 |  |  | Delta pH (Rattus norvegicus [7]): Not significant; ED50 (Rattus norvegicus [2]): Not significant |
| C=CCN(CC=C)C1c2ccccc2Oc2ccccc21 | 1.3 |  |  |
